Measured values published in PubChem BioAssay.
Active and inactive are the calls of the source.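 Rule for the calls, unless noted: active = duplicate-averaged activation above buffer control mean plus 5 SD of those controls; inactive = the rest.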

Columns and labels:
[1] = nonspecific flux increase, KCNQ1-free cells – parental CHO cells, counter-screen for KCNQ1 potentiator project (AID 493006); conditions: parental CHO-K1 cells, FluxOR thallium flux, at 10 µM; hits give high values
Outline: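 Assay system: Untransfected host CHO-K1 cells with FluxOR thallium dye | Probe or stimulus: Potassium/thallium depolarization pulse | Schedule: Overnight 37 °C plating, 90 min RT dye, 20 min compound | Detection: Kinetic thallium-flux fluorescence | Read-out: Max-minus-min fluorescence over baseline, percent of buffer-to-R-L3 span | Benchmarks: Low control buffer, high control R-L3 activator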

[2] = molecular target: Potassium voltage-gated channel subfamily KQT member 1 (Homo sapiens) (UniProt P51787); experiment: enhancement of KCNQ1 channel thallium flux – FluxOR thallium flux, CHO cells, duplicates, confirmation (AID 493007;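 active = potentiation averaged over duplicate wells exceeding buffer-only control mean by more than 3 SD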;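 for outcome: cells depolarized by a potassium plus thallium sulfate stimulus after compound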); conditions: KCNQ1 cell line, FluxOR thallium flux fluorescence, at 10 µM; hits give high values, % of reference activator effect, buffer zero
Potassium voltage-gated channel subfamily KQT member 1 (Homo sapiens), sequence (P51787 whole entry, looked up): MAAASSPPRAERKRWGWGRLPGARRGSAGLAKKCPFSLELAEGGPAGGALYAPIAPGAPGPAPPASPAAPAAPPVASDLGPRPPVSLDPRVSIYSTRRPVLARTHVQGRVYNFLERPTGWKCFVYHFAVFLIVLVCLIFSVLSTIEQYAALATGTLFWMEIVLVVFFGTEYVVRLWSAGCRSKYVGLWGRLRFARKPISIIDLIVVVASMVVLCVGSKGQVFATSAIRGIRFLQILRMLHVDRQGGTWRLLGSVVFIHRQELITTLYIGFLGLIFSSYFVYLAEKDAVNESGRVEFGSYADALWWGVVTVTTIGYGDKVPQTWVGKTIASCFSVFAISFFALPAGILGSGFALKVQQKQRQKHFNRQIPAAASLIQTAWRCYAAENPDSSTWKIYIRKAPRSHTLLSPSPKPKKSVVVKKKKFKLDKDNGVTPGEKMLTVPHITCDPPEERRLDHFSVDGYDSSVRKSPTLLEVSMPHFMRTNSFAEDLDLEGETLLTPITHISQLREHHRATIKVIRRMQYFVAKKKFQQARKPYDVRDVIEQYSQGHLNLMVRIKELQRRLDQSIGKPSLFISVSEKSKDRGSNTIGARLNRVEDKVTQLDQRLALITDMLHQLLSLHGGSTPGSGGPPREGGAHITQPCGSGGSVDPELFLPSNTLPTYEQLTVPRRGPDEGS
Outline: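 Material: KCNQ1-expressing CHO cell line; Incubation: FluxOR dye loading 90 min, compound exposure 20 min, room temperature; Detection: FluxOR Tl+ flux fluorescence, 10 s baseline plus 110 s recording; Read-out: percent activation between buffer and R-L3 responses; Control set: buffer-only wells as 0% and R-L3 activator as 100%; Replication: duplicate wells per compound.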

[3] = molecular target: Potassium voltage-gated channel subfamily KQT member 2 (Rattus norvegicus) (UniProt O88943); experiment: KCNQ2 thallium flux enhancement – KCNQ2-CHO-K1 cells, selectivity assay for KCNQ1 potentiator project (AID 493009;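 active = mean duplicate potentiation above the buffer control mean plus 5 SD of buffer wells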;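 note: assay conditions were tuned for KCNQ1 rather than KCNQ2 modulators; signal is max minus min fluorescence divided by baseline after thallium stimulus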); conditions: FluxOR thallium flux fluorescence, at 10 µM; hits give high values, scaled: buffer 0, activator control 100
Potassium voltage-gated channel subfamily KQT member 2 (Rattus norvegicus), sequence (O88943 whole entry, looked up): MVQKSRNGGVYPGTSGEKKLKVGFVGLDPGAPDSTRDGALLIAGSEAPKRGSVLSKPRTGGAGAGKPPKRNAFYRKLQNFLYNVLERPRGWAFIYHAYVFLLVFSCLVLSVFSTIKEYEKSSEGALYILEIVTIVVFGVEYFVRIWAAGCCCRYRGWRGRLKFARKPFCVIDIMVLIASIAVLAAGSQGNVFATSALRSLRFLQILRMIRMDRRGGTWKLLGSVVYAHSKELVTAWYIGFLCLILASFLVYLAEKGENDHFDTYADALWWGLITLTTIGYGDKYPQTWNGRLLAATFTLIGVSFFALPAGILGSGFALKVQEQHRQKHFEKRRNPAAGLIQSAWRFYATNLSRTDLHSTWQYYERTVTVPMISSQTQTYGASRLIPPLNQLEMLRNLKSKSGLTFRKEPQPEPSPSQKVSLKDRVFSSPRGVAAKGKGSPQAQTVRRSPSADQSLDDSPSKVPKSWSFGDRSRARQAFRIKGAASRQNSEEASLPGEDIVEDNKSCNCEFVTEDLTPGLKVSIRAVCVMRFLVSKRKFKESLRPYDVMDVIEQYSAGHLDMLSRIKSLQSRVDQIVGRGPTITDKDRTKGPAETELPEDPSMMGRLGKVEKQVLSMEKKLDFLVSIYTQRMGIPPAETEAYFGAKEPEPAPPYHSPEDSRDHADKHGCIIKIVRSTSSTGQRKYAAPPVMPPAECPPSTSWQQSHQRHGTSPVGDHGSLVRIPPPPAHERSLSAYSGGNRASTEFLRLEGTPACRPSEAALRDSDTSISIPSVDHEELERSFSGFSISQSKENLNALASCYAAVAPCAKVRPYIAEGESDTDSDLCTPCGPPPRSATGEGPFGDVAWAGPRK

[4] = molecular target: Potassium voltage-gated channel subfamily KQT member 1 (Homo sapiens) (UniProt P51787); experiment: KCNQ1 activators by electrophysiology – IonWorks patch clamp, KCNQ1-CHO cells, orthogonal assay for KCNQ1 potentiator project, confirmation (AID 493184;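 active = current rise at least 3 SD above the untreated control mean in each of two repeat wells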); conditions: automated patch clamp current, at 10 µM; hits give high values
Outline: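 assay system = KCNQ1-expressing CHO cells | medium = external bath solution at pH 7.4 | probe or stimulus = 2,000 ms depolarization, -90 to +40 mV | compound dosing = 10 µM final, single point | measured by = automated voltage clamp, amphotericin B perforated patch | measure = percent current increase versus pre-compound level | replication = duplicates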

[5] = molecular target: Potassium voltage-gated channel subfamily E member 1 (Homo sapiens) + Potassium voltage-gated channel subfamily KQT member 1 (Homo sapiens) (UniProt P15382+P51787); experiment: KCNQ1-E1 channel activation – thallium flux, CHO-K1 KCNQ1/E1 cells, selectivity assay for KCNQ1 potentiator project, confirmation (AID 493186;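 active = mean duplicate activation above the buffer control mean plus 5 SD of those controls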); conditions: FluxOR thallium flux, at 10 µM; hits give high values
Potassium voltage-gated channel subfamily E member 1 (Homo sapiens) + Potassium voltage-gated channel subfamily KQT member 1 (Homo sapiens), sequence (P51787 whole entry, looked up): as the sequence (P51787 whole entry, looked up) above
Outline: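 Test system – CHO-K1 cells with KCNQ1/E1 · Measured by – FluxOR Tl+ flux fluorescence, kinetic read · Controls – buffer low control, R-L3 high control · Times – dye 90 min, compound 20 min, room temperature · Replication – duplicate wells per compound · Doses – one test concentration · Evaluation – fluorescence rise relative to baseline, as percent of R-L3 response above buffer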

CN(C)CCNc1ncnc2c1sc1nc(N3CCOCC3)c3c(c12)CC(C)(C)SC3
inactive: outcome [1] | outcome [2] | outcome [3] | outcome [4] | outcome [5]

CC(=O)c1cccc(OCc2cc(C(=O)N(C)C(C)c3ccccn3)no2)c1 (stereo not given)
inactive: outcome [1] | outcome [2] | outcome [3] | outcome [4] | outcome [5]

O=C(Nc1nnc(-c2ccccc2)o1)c1cc(Cl)sc1Cl
active: potentiation [3] 148%
inactive: outcome [1] | outcome [2] | outcome [4] | outcome [5]

Cc1ccc(S(=O)(=O)N2CCN(C(=O)c3ccc(Br)o3)CC2)c(C)c1
inactive: outcome [1] | outcome [2] | outcome [3] | outcome [4] | outcome [5]

COc1ccc2c(c1)[nH]c1c(=O)n(/N=C/c3ccc(OC)c(CN4CCCC4)c3)cnc12
inactive: outcome [1] | outcome [2] | outcome [3] | outcome [4] | outcome [5]

O=C(NNc1cc(N2CCOCC2)nc(N2CCOCC2)n1)C12CC3CC(CC(C3)C1)C2
inactive: outcome [1] | outcome [3] | outcome [4] | outcome [5]
active: potentiation [2] 51%

Cc1ccsc1/C=N\NC(=O)c1n[nH]c2c1CCC2
inactive: outcome [1] | outcome [2] | outcome [3] | outcome [4] | outcome [5]

COc1cc2c(cc1OC)CN(CCC(=O)c1ccc(Br)cc1)CC2
inactive: outcome [1] | outcome [2] | outcome [3] | outcome [4] | outcome [5]

O=C(Nc1nc(-c2cc(F)ccc2F)cs1)c1ccccn1
inactive: outcome [1] | outcome [2] | outcome [3] | outcome [4] | outcome [5]

O=C(NCc1ccccc1)C(=O)Nc1nc(C23CC4CC(CC(C4)C2)C3)cs1
inactive: outcome [1] | outcome [2] | outcome [3] | outcome [4] | outcome [5]

CCOC(=O)c1c(C)cccc1OCC(N)=O
inactive: outcome [1] | outcome [2] | outcome [3] | outcome [4] | outcome [5]

CCCC(=O)n1nc(-c2ccc(C)cc2)nc1NCc1ccco1
active: potentiation [2] 80% | potentiation [3] 148%
inactive: outcome [1] | outcome [4] | outcome [5]

Cn1cccc1C(=O)NNC(=O)COc1ccccc1F
inactive: outcome [1] | outcome [2] | outcome [3] | outcome [4] | outcome [5]

Cn1cccc1/C=N/n1c(-c2ccc(Cl)cc2Cl)n[nH]c1=S
inactive: outcome [1] | outcome [2] | outcome [3] | outcome [4] | outcome [5]

CNCC/C=C1/c2ccccc2CSc2ccccc21
inactive: outcome [1] | outcome [2] | outcome [3] | outcome [4] | outcome [5]

Oc1oc(-c2ccccc2)nc1/C=N/c1nccs1
inactive: outcome [1] | outcome [3] | outcome [4] | outcome [5]
active: potentiation [2] 29.5%

Cc1nc(-c2ccc(NC(=O)Cc3ccccc3)cc2)cs1
inactive: outcome [1] | outcome [2] | outcome [3] | outcome [4] | outcome [5]

CNC(=O)CSc1nc2c(c(=O)n(C)c(=O)n2C)n1Cc1ccc(C)cc1
inactive: outcome [1] | outcome [2] | outcome [3] | outcome [4] | outcome [5]

CCc1ccc(NC(=S)NC2CC3CCCC(C2)N3Cc2cccs2)cc1 (stereo not given)
inactive: outcome [1] | outcome [2] | outcome [3] | outcome [4] | outcome [5]

Cn1c(SCC(=O)NC2CC2)nnc1-c1cccs1
inactive: outcome [1] | outcome [2] | outcome [3] | outcome [4] | outcome [5]

Cc1ccc(C(=O)NC(=S)N(C)C2CCCCC2)cc1Br
inactive: outcome [1] | outcome [4]
active: potentiation [2] 61% | potentiation [3] 159% | activation [5] 40.1%

N#Cc1ccc(Cl)cc1NC(=O)COC(=O)[C@H](CCC(N)=O)NC(=O)c1ccc(F)cc1
inactive: outcome [1] | outcome [2] | outcome [3] | outcome [4] | outcome [5]

Cc1cccc2sc(N(CCCN(C)C)C(=O)c3ccc4ncsc4c3)nc12
inactive: outcome [1] | outcome [2] | outcome [3] | outcome [4] | outcome [5]

Cc1cccc(C)c1OCc1cc(C(=O)N(C)Cc2cc(C3CC3)n[nH]2)no1
inactive: outcome [1] | outcome [2] | outcome [3] | outcome [4] | outcome [5]

CCn1c(=S)sc2nc(C)sc21
inactive: outcome [1] | outcome [2] | outcome [3] | outcome [4] | outcome [5]

CCOC(=O)SC1=N/C(=C\c2ccc(N(C)C)cc2)C(=O)S1
active: activation [5] 15.3%
inactive: outcome [1] | outcome [2] | outcome [3] | outcome [4]

O=C(Nc1cccnc1)NC1CCCCC1
inactive: outcome [1] | outcome [2] | outcome [3] | outcome [4] | outcome [5]

O=C(COc1ccccc1Cl)NC(=S)N1CCc2ccccc21
inactive: outcome [1] | outcome [2] | outcome [3] | outcome [4] | outcome [5]

COC(=O)c1sccc1NC(=O)CSc1ccccc1NS(=O)(=O)c1cc(Cl)ccc1Cl
inactive: outcome [1] | outcome [2] | outcome [3] | outcome [4] | outcome [5]

Cc1ccc(NC(=S)c2nc3ccccc3s2)cc1
inactive: outcome [1] | outcome [3] | outcome [4] | outcome [5]
active: potentiation [2] 32%
